Values after ≈ are worked out from the molar mass of the structure shown. Active and inactive are the calls of the source. The rule behind the calls is not given here.
Key:
[1] = Partition coefficient, logD between 1-octanol and pH 7.4 aqueous buffer by chromatographic analysis; format: physicochemical; conditions: 1-octanol/pH 7.4 aqueous buffer
Method in brief: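 LogD between 1-octanol and aqueous buffer at pH 7.4 was determined by a chromatographic procedure adapted from a published method.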

[2] = biological target: hERG (KCNH2) (Homo sapiens, UniProt Q12809); test: Inhibition of human ERG expressed in CHO cells at 10 uM at holding potential of -80 mV by patch clamp method; format: cell-based; conditions: CHO cells expressing human ERG
Chain of hERG (KCNH2) (Q12809 whole entry): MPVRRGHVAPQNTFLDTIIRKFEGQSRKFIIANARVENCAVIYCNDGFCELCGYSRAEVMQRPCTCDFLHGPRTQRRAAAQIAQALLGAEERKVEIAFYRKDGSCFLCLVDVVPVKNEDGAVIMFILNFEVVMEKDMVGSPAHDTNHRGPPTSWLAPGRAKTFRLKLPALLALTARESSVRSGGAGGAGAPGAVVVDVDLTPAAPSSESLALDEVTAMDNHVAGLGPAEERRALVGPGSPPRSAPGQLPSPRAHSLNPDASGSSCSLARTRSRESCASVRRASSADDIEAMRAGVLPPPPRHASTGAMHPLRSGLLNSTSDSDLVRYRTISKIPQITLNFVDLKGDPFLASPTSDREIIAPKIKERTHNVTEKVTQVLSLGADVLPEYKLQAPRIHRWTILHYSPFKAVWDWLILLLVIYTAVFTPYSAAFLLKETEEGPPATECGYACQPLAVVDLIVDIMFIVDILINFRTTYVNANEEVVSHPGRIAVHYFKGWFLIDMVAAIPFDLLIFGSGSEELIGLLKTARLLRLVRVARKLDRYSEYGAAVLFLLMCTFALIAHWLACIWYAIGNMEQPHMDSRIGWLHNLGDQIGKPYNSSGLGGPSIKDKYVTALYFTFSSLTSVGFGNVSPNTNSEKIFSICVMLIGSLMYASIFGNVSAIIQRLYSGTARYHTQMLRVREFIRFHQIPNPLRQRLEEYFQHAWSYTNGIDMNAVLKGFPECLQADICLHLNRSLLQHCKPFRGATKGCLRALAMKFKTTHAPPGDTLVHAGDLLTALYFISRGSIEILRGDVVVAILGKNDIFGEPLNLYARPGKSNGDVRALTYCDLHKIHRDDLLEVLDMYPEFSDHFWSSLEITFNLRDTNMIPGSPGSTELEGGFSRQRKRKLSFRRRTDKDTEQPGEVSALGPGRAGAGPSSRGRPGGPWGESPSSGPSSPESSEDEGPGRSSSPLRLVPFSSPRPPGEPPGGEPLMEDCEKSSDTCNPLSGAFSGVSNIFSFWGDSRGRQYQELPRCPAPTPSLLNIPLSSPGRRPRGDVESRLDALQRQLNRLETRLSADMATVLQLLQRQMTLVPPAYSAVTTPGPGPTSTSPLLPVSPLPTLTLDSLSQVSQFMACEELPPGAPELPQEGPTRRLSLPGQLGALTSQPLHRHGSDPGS

[3] = biological target: T1, Glucose-dependent insulinotropic receptor (Homo sapiens, UniProt Q8TDV5); test: Agonist activity at human GPR119 expressed in CHO cells co-expressing cyclic AMP response element-luciferase reporter gene incubated for 2 hrs by steady-glo luciferase assay; format: functional, cell-based
T1 sequence (Q8TDV5 whole entry): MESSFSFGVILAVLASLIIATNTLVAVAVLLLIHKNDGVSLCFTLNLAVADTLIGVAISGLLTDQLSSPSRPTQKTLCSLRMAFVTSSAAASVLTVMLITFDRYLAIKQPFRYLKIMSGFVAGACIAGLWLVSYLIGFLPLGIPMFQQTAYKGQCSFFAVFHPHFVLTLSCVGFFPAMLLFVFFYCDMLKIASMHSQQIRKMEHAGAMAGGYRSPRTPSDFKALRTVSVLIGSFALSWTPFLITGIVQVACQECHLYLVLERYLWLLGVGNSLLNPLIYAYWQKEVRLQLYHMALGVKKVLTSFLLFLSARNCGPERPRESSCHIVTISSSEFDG
Method in brief: (§1)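 CHO cells stably expressing human or rat GPR119 were seeded at 10,000 cells/well in MEMα with 10% FBS and Geneticin and grown overnight at 37 °C. After one wash, cells were exposed to compounds at various concentrations in MEMα/20 mM HEPES/0.1% BSA for 2 h. cAMP-driven luciferase was read with Steady-Glo and normalized to vehicle and reference wells. EC50 is the mean, n = 2.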

[4] = Intrinsic clearance in human liver microsomes; format: ADME, Microsome; conditions: read-out: CLH
Method in brief: (§2)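 Human or rat liver microsomes (0.2 mg/mL protein) were incubated with 1 μM compound in 50 mM potassium phosphate, pH 7.4. The reaction was started with an NADPH-generating system and stopped with acetonitrile at 15 and 30 min. Parent compound was quantified by LC/MS/MS, and CLint (μL/min/mg) was taken from the slope of the concentration–time plot.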

[5] = Hepatic clearance in human liver microsomes measured up to 30 mins by LC/MS/MS analysis; format: ADME, Microsome; conditions: read-out: CLH; method in brief: as §2
[6] = Hepatic clearance in rat liver microsomes measured up to 30 mins by LC/MS/MS analysis; format: ADME, Microsome; conditions: read-out: CLH; method in brief: as §2
[7] = Aqueous solubility of the compound at pH 6.8 by HPLC analysis; format: physicochemical; conditions: buffer
Method in brief: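 DMSO stock solutions were added in small volumes to aqueous buffer at pH 6.8 and incubated. Precipitate was removed by filtration, and the filtrate was quantified by HPLC.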

[8] = biological target: T2, Glucose-dependent insulinotropic receptor (Rattus norvegicus, UniProt Q7TQN8); test: Agonist activity at rat GPR119 in golden hamster HIT-T15 cells assessed as induction of glucose-induced insulin secretion after 2 hrs by A1phaLISA; format: functional, cell-based
T2 sequence (Q7TQN8 whole entry): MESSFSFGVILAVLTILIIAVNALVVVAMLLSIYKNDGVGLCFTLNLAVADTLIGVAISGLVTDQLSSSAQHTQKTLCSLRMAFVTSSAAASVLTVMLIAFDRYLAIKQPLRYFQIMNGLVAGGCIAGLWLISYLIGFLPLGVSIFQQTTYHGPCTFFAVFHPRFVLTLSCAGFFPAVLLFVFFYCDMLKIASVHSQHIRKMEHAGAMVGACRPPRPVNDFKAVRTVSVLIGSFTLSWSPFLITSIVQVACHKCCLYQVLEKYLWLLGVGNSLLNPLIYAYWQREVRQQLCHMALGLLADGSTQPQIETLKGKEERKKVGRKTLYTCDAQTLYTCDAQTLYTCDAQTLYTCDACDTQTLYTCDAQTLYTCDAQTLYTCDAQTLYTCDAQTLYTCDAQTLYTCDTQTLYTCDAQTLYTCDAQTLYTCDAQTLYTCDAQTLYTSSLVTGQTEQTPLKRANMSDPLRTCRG
Method in brief: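 Hamster HIT-T15 beta cells were seeded at 5 × 10^4 cells/well and pre-incubated 2 h in KRBH with 0.2% BSA. They were then incubated 2 h at 37 °C with compound in KRBH containing 0.2% fatty-acid-free BSA and 10 mmol/L glucose. Secreted insulin was quantified by AlphaLISA. EC50 from n = 2.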

[9] = tested on: Rattus norvegicus; test: Antidiabetic activity in orally dosed NSTZ1.5 rat assessed as reduction in insulin level administered 60 mins prior to glucose challenge and measured up to 60 mins by OGTT; format: functional, organism-based; conditions: dose 0.3-3 mg/kg
[10] = biological target: T2, Glucose-dependent insulinotropic receptor; test: Agonist activity at rat GPR119 expressed in CHO cells co-expressing cyclic AMP response element-luciferase reporter gene incubated for 2 hrs by steady-glo luciferase assay; format: functional, cell-based; method in brief: as §1
[11] = Oral bioavailability in […] at 1 mg/kg administered as cassette dose by LC/MS/MS analysis; format: ADME, organism-based, Rattus norvegicus; conditions: in vivo
[12] = Volume of distribution at steady state in rat at 0.1 mg/kg, iv administered as cassette dose by LC/MS/MS analysis; format: ADME, organism-based; conditions: in vivo
Method in brief: (§3)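 Intravenous cassette dosing at 0.1 mg/kg in rats (the methods text says non-fasted mice). Plasma was obtained from blood samples, deproteinized, centrifuged, and analysed by LC/MS/MS.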

[13] = AUC in […] at 1 mg/kg, po administered as cassette dose by LC/MS/MS analysis; format: ADME, organism-based, Rattus norvegicus; set-up: dose 1 mg/kg; conditions: in vivo
[14] = Clearance in rat at 0.1 mg/kg, iv administered as cassette dose by LC/MS/MS analysis; format: ADME, organism-based; conditions: in vivo; method in brief: as §3
[15] = biological target: T2, Glucose-dependent insulinotropic receptor; test: Agonist activity at rat GPR119 in GLUTag cells assessed as induction of GLP-1 secretion after 2 hrs by ELISA; format: functional, cell-based
Method in brief: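 Murine GLUTag L cells were seeded at 1 × 10^4 cells/well on poly-L-lysine and moved overnight to low-glucose DMEM. After a Hank's wash, cells were incubated 2 h at 37 °C with compound in KRBH containing 0.2% fatty-acid-free BSA and 10 mmol/L glucose. Active GLP-1 in the supernatant was measured by ELISA. EC50 from n = 2.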

[16] = tested on: Rattus norvegicus; test: Antidiabetic activity in NSTZ1.5 rat assessed as reduction in plasma glucose level at 0.3 to 3 mg/kg, po administered 60 mins prior to glucose challenge and measured up to 60 mins by OGTT; format: functional, organism-based; conditions: dose 0.3-3 mg/kg
[17] = Mean residence time in rat at 1 mg/kg, po administered as cassette dose by LC/MS/MS analysis; format: ADME, organism-based; conditions: in vivo
Method in brief: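 Rat cassette PK. Oral dose 1 mg/kg in 0.5% methylcellulose aqueous solution. The methods text says non-fasted mice. Blood was collected after dosing, and plasma was deproteinized and centrifuged. Compound in the supernatant was measured by LC/MS/MS.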

SMILES | logD [1] | inhibition at 10 µM [2] [%] | EC50 [3] [nM] | further results
CC(C)(C)OC(=O)N1CCC(Nc2cc(N3CCc4cc(S(C)(=O)=O)ccc43)ncn2)CC1 | 2.7 | 80 | 300 | –
CN(c1cc(N(C2CCN(C(=O)OC(C)(C)C)CC2)C(F)(F)F)ncn1)C1CCN(S(C)(=O)=O)CC1 | – | – | > 10000 | –
CC(C)c1noc(N2CCC(Oc3cc(N4CCc5cc(N6CCC[C@H](O)C6=O)ccc54)ncn3)CC2)n1 | – | – | – | microsomal CLint [4]: 10 µL/min/mg
CCN(c1cc(N2CCc3cc(S(C)(=O)=O)ccc32)ncn1)C1CCN(C(=O)OC(C)(C)C)CC1 | 3.5 | 116 | 14 | –
CS(=O)(=O)N1CCC(Oc2cc(N(C3CCN(c4nc(C5CC5)no4)CC3)C(F)(F)F)ncn2)CC1 | – | – | 5.4 | microsomal CLint [5]: 31 µL/min/mg; microsomal CLint [6]: 13 µL/min/mg; solubility [7]: 15 µg/mL (≈ 28.2 µM)
CC(C)(C)OC(=O)N1CCC(N(c2cc(OC3CCN(S(C)(=O)=O)CC3)ncn2)C(F)(F)F)CC1 | – | – | 3.6 | –
COCCN(c1cc(N2CCc3cc(S(C)(=O)=O)ccc32)ncn1)C1CCN(C(=O)OC(C)(C)C)CC1 | 3.4 | 120 | 29 | –
CC(C)(C)OC(=O)N1CCC(N(CC2CC2)c2cc(N3CCc4cc(S(C)(=O)=O)ccc43)ncn2)CC1 | 4.1 | 100 | 51 | –
CN(c1cc(N2CCc3cc(S(C)(=O)=O)ccc32)ncn1)C1CCN(C(=O)OC(C)(C)C)CC1 | 3.2 | 85 | 21 | –
CC(C)(F)c1noc(N2CCC(N(c3cc(OC4CCN(S(C)(=O)=O)CC4)ncn3)C(F)(F)F)CC2)n1 | – | 19 | 4.6 | microsomal CLint [4]: 27 µL/min/mg; EC50 [8]: 4.8 nM; Activity [9]: Dose-Dependent Effect; EC50 [10]: 24 nM; microsomal CLint [5]: 27 µL/min/mg; bioavailability [11]: 57%; Vdss [12]: 1.27 L/kg; microsomal CLint [6]: < 1 µL/min/mg; AUC [13]: 1540 ng·h/mL; solubility [7]: 21 µg/mL (≈ 38.1 µM); clearance [14]: 6.22 mL/min/kg; EC50 [15]: 3.8 nM; Activity [16]: Active; MRT [17]: 4.05 h
CCCN(c1cc(N2CCc3cc(S(C)(=O)=O)ccc32)ncn1)C1CCN(C(=O)OC(C)(C)C)CC1 | 4 | 94 | 18 | –
CC(C)(C)OC(=O)N1CCC(N(c2cc(OC3CN(S(C)(=O)=O)C3)ncn2)C(F)(F)F)CC1 | – | – | 7100 | –
CC(C)(C)OC(=O)N1CCC(N(c2cc(OCC3CN(S(C)(=O)=O)C3)ncn2)C(F)(F)F)CC1 | – | – | 960 | –
CC(C)c1noc(N2CCC(N(c3cc(N4CCc5cc(S(C)(=O)=O)ccc54)ncn3)C(F)(F)F)CC2)n1 | 3.79 | – | 2.9 | solubility [7]: < 0.22 µg/mL
CC(C)c1noc(N2CCC(N(c3cc(OC4CCN(S(C)(=O)=O)CC4)ncn3)C(F)(F)F)CC2)n1 | – | – | 2.7 | microsomal CLint [5]: 108 µL/min/mg; microsomal CLint [6]: 36 µL/min/mg; solubility [7]: 29 µg/mL (≈ 54.4 µM)
CC(C)(C)OC(=O)N1CCC(N(c2cc(NC3CCN(S(C)(=O)=O)CC3)ncn2)C(F)(F)F)CC1 | – | – | 43 | –
CC(C)(C)OC(=O)N1CCC(N(c2cc(O[C@H]3CC[C@H](S(C)(=O)=O)CC3)ncn2)C(F)(F)F)CC1 | – | – | 270 | –
CC(C)(C)OC(=O)N1CCC(N(c2cc(N3CCc4cc(S(C)(=O)=O)ccc43)ncn2)C(F)(F)F)CC1 | 4.1 | 13 | 2.5 | –

From ChEMBL document CHEMBL4811273, “Discovery of a novel series of GPR119 agonists: Design, synthesis, and biological evaluation of N-(Piperidin-4-yl)-N-(trifluoromethyl)pyrimidin-4-amine derivatives” (Bioorg Med Chem, 2021)
